In ChEMBL document CHEMBL1154358, “Xanalteric acids I and II and related phenolic compounds from an endophytic Alternaria sp. isolated from the mangrove plant Sonneratia alba” (J Nat Prod, 2009) one finds Activity, viability and MIC data, which are given here for 13 compounds.

Each structure is given as a SMILES string. In brackets after ≈: the same amount, converted by molar mass. Activity calls are given as the source filed them.

One data set concerns Klebsiella pneumoniae. The experiment in a line: Antibacterial activity against multidrug-resistant Klebsiella pneumoniae by broth dilution method. It counts as functional, organism-based. The essentials: (§1)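 Dilution assay following EUCAST criteria against multidrug-resistant bacterial or fungal strains. Compounds were tested from 250 down to 0.48 μg/mL. MIC was taken as the lowest concentration at which bacterial or fungal growth was inhibited.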

For another data set, the system named is Candida albicans. The experiment in a line: Antifungal activity against multidrug-resistant Candida albicans by broth dilution method. It is filed as functional. The essentials: as §1
A further data set concerns Acinetobacter baumannii. The experiment in a line: Antibacterial activity against multidrug-resistant Acinetobacter baumannii by broth dilution method. It counts as functional, organism-based. On the technique in general: Broth dilution looks for growth in wells or tubes with falling amounts of substance.
The subject of the next data set is Aspergillus ficuum. Description: Antifungal activity against multidrug-resistant Aspergillus ficuum by broth dilution method. It is filed as functional.
Another data set concerns Pichia kudriavzevii. Description: Antifungal activity against multidrug-resistant Candida krusei by broth dilution method. It is filed as functional, organism-based. The essentials:
as §1

The next data set has as its system Streptococcus pneumoniae. Description: Antibacterial activity against multidrug-resistant Streptococcus pneumoniae by broth dilution method. It is filed as functional. The gist of the method:
as §1

In another data set the test system is Escherichia coli. The experiment in a line: Antibacterial activity against multidrug-resistant Escherichia coli by broth dilution method. It counts as functional, organism-based. The essentials:
as §1

Another data set deals with Enterobacter cloacae. Description: Antibacterial activity against multidrug-resistant Enterobacter cloacae by broth dilution method. It counts as functional. The gist of the method:
as §1

For another data set, the system named is Staphylococcus aureus. The experiment in a line: Antibacterial activity against methicillin-resistant Staphylococcus aureus by broth dilution method. It counts as functional. The essentials:
as §1

Another data set concerns Enterococcus faecium. The experiment in a line: Antibacterial activity against multidrug-resistant Enterococcus faecium by broth dilution method. It is filed as functional. The essentials:
as §1

A further data set relates to Aspergillus fumigatus. Description: Antifungal activity against multidrug-resistant Aspergillus fumigatus by broth dilution method. It counts as functional, organism-based. The gist of the method:
as §1

The next data set relates to Pseudomonas aeruginosa. Description: Antibacterial activity against multidrug-resistant Pseudomonas aeruginosa by broth dilution method. It is filed as functional, organism-based. The gist of the method: as §1
Data set [1] is described as follows: Cytotoxicity against mouse L5178Y cells assessed as cell viability at 10 ug/ml after 24 hrs by MTT assay. It is filed as cell-based. As to conditions: read-out: Activity. The gist of the method: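 Mouse lymphoma L5178Y cells; viability read by MTT tetrazolium microculture assay. Run as three independent experiments, each in triplicate. Medium with 0.1% (v/v) EtOH served as the negative control in every experiment.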
A general note: Tetrazolium assays rely on reduction of a dye to a coloured formazan, in cell work by metabolically active cells.

As for `O=C1C[C@@H](O)[C@@H]2c3ccc(O)c4c3[C@@H](c3ccc(O)c1c32)[C@H](O)CC4=O`, the outcome in the data set with Klebsiella pneumoniae, with Candida albicans, in the data set on Acinetobacter baumannii, in the data set with Aspergillus ficuum, in the data set on Pichia kudriavzevii and with Streptococcus pneumoniae was inactive. The result in the data set with Escherichia coli, in the data set on Enterobacter cloacae, in the data set with Staphylococcus aureus, with Enterococcus faecium, in the data set on Aspergillus fumigatus and in the data set on Pseudomonas aeruginosa was inactive.

For `COc1c(CC(C)O)c2c3c(CC(C)O)c(OC)c(=O)c4c(O)cc5c(c6c(cc(O)c(c1=O)c62)OCO5)c43` (centres undefined), the outcome in the data set with Klebsiella pneumoniae, in the data set on Candida albicans, in the data set on Acinetobacter baumannii, with Aspergillus ficuum, in the data set with Pichia kudriavzevii and in the data set with Streptococcus pneumoniae was inactive. The result with Escherichia coli, in the data set with Enterobacter cloacae, with Staphylococcus aureus, in the data set on Enterococcus faecium, in the data set with Aspergillus fumigatus and with Pseudomonas aeruginosa was inactive.

On to `COc1cc(O)c2c(c1)C1=C[C@H](O)[C@@H](O)C[C@]1(C)OC2=O`, for which the result with Klebsiella pneumoniae, in the data set with Candida albicans, with Acinetobacter baumannii, in the data set on Aspergillus ficuum, with Pichia kudriavzevii and in the data set with Streptococcus pneumoniae was inactive. The outcome with Escherichia coli, in the data set with Enterobacter cloacae, in the data set with Staphylococcus aureus, in the data set on Enterococcus faecium, in the data set with Aspergillus fumigatus and in the data set on Pseudomonas aeruginosa was inactive.

In general, MIC refers to the smallest concentration in the dilution series that meets the test's criterion for growth inhibition. Regarding `O=C1C=Cc2c3c4c(c(O)ccc4c4ccc(O)c1c24)OC(C(=O)O)C3O` (centres undefined) [XANALTERIC ACID I], the result in the data set with Klebsiella pneumoniae, in the data set on Acinetobacter baumannii, with Pichia kudriavzevii, in the data set with Escherichia coli, with Aspergillus fumigatus and in the data set with Pseudomonas aeruginosa was inactive. Also, the viability at 24 h, 10 ug/ml in [1] is 45%. Inhibition of growth with Staphylococcus aureus (MIC) required 125 µg/mL (≈ 343 µM).

As for `O=C1C[C@@H](O)[C@H]2c3c(ccc(O)c31)-c1ccc(O)c3c1[C@]2(O)C=CC3=O`, the result with Klebsiella pneumoniae, with Candida albicans, in the data set on Acinetobacter baumannii, with Aspergillus ficuum, with Pichia kudriavzevii and in the data set on Streptococcus pneumoniae was inactive. In addition, the outcome in the data set with Escherichia coli, with Enterobacter cloacae, with Staphylococcus aureus, in the data set with Enterococcus faecium, in the data set with Aspergillus fumigatus and with Pseudomonas aeruginosa was inactive.

As for `Cc1cc(O)cc2oc(=O)c3c(O)cc(O)cc3c12`, the MIC entry in the data set with Klebsiella pneumoniae, in the data set with Acinetobacter baumannii, in the data set on Pichia kudriavzevii, in the data set on Escherichia coli, in the data set on Aspergillus fumigatus and in the data set on Pseudomonas aeruginosa was “inactive” throughout. For the same compound, the outcome in the data set with Candida albicans, in the data set on Aspergillus ficuum, in the data set with Streptococcus pneumoniae, in the data set with Enterobacter cloacae, in the data set with Staphylococcus aureus and in the data set on Enterococcus faecium was inactive.

Regarding `COc1cc(O)c(C(=O)O)c(-c2c(C)cc(C(=O)O)oc2=O)c1` [ALTERNARIAN ACID], the outcome in the data set with Klebsiella pneumoniae, in the data set with Candida albicans, with Acinetobacter baumannii, in the data set on Aspergillus ficuum, in the data set on Pichia kudriavzevii and with Streptococcus pneumoniae was inactive. The result in the data set on Escherichia coli, with Enterobacter cloacae, in the data set on Staphylococcus aureus, with Enterococcus faecium, in the data set on Aspergillus fumigatus and in the data set with Pseudomonas aeruginosa was inactive. Moreover, the viability at 24 h, 10 ug/ml in [1] turned out to be 99.2%.

As to `COc1cc(O)c2c(=O)oc3cc(O)cc(C)c3c2c1`, the result in the data set with Klebsiella pneumoniae, in the data set on Candida albicans, with Acinetobacter baumannii, in the data set on Aspergillus ficuum, in the data set on Pichia kudriavzevii and with Streptococcus pneumoniae was inactive. The result in the data set on Escherichia coli, in the data set on Enterobacter cloacae, with Staphylococcus aureus, in the data set with Enterococcus faecium, in the data set with Aspergillus fumigatus and in the data set on Pseudomonas aeruginosa was inactive.

Consider `COc1c(CC(C)O)c2c3c(CC(C)O)c(C(=O)O)oc4c(O)cc5c(c6c(cc(O)c(c1=O)c62)OCO5)c43` (centres undefined), for which the outcome in the data set with Klebsiella pneumoniae, in the data set with Candida albicans, with Acinetobacter baumannii, in the data set on Aspergillus ficuum, in the data set on Pichia kudriavzevii and in the data set with Streptococcus pneumoniae was inactive. Also, the outcome with Escherichia coli, in the data set with Enterobacter cloacae, with Staphylococcus aureus, with Enterococcus faecium, in the data set with Aspergillus fumigatus and in the data set with Pseudomonas aeruginosa was inactive.

For `O=C1C=Cc2c3c4c(c(O)ccc4c4ccc(O)c1c24)OC(O)(C(=O)O)C3` (centres undefined) [XANALTERIC ACID II], the result in the data set on Klebsiella pneumoniae, with Acinetobacter baumannii, in the data set on Pichia kudriavzevii, in the data set with Escherichia coli, in the data set with Aspergillus fumigatus and with Pseudomonas aeruginosa was inactive. Besides, the viability at 24 h, 10 ug/ml in data set [1] amounted to 87.5%. For the same compound, 250 µg/mL (≈ 686 µM) was the least that counted as inhibitory against Staphylococcus aureus (MIC).

For `O=C1C[C@H](O)[C@@H]2c3c(ccc(O)c31)-c1ccc(O)c3c1[C@@]2(O)CCC3=O`, the outcome with Klebsiella pneumoniae, in the data set with Candida albicans, in the data set with Acinetobacter baumannii, in the data set on Aspergillus ficuum, in the data set with Pichia kudriavzevii and in the data set on Streptococcus pneumoniae was inactive. In addition, the outcome with Escherichia coli, in the data set on Enterobacter cloacae, with Staphylococcus aureus, with Enterococcus faecium, in the data set with Aspergillus fumigatus and in the data set with Pseudomonas aeruginosa was inactive.

Consider `COc1cc(O)c(C(=O)O)c(-c2cc(O)c(O)cc2C)c1` [ALTENUSIN], for which the outcome with Klebsiella pneumoniae, with Acinetobacter baumannii, in the data set on Pichia kudriavzevii, in the data set on Escherichia coli, in the data set with Aspergillus fumigatus and in the data set with Pseudomonas aeruginosa was inactive. In addition, the MIC with Candida albicans came out at 125 µg/mL (≈ 431 µM); with Aspergillus ficuum, 62.5 µg/mL; with Streptococcus pneumoniae, 31.2 µg/mL (≈ 108 µM); against Enterobacter cloacae, 125 µg/mL (≈ 431 µM); against Staphylococcus aureus, 31.2 µg/mL (≈ 108 µM); in the data set on Enterococcus faecium it was 62.5 µg/mL (≈ 215 µM).

As to `COc1cc(O)c2c(c1)C1C[C@H](O)[C@@H](O)C[C@@]1(C)OC2=O` (some centres undefined), the result in the data set with Klebsiella pneumoniae, in the data set on Candida albicans, in the data set with Acinetobacter baumannii, with Aspergillus ficuum, in the data set on Pichia kudriavzevii and in the data set on Streptococcus pneumoniae was inactive. In addition, the result with Escherichia coli, with Enterobacter cloacae, with Staphylococcus aureus, in the data set with Enterococcus faecium, in the data set on Aspergillus fumigatus and in the data set with Pseudomonas aeruginosa was inactive.
